Data as given in ChEMBL document CHEMBL4382209, “Comparison between porphin, chlorin and bacteriochlorin derivatives for photodynamic therapy: Synthesis, photophysical properties, and biological activity” (Eur J Med Chem, 2018).
The source made the active and inactive calls. The rule behind the calls is not given here.

Key:
[1] = Dark toxicity in human ECA109 cells assessed as cell survival at 20 uM after 24 hrs by MTT assay relative to control; type: cell-based, ECa-109; conditions: read-out: Survival
Summary of the method: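 Eca-109 human esophageal carcinoma cells in RPMI-1640 with 10% FBS, trypsinised and seeded at 5×10^4 cells per well, attached for 24 h. Photosensitiser in medium (0 to 60 μM) was taken up for 24 h and the cells were not irradiated. Viability was read by MTT colorimetric assay 24 h after treatment.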

[2] = Induction of singlet oxygen generation assessed as singlet oxygen quantum yield by measuring DPBF chemical oxidation in DMF solution incubated up to 8 mins at 5 mW/cm2 laser irradiation by UV-Vis spectrophotometry; type: functional
[3] = Dark toxicity in human ECA109 cells assessed as decrease in cell viability after 24 hrs by MTT assay; type: cell-based, ECa-109
ECa-109 cell line [4] = experiment: Phototoxicity against human ECA109 cells assessed as decrease in cell viability after 24 hrs at 16 J/cm2 irradiation by MTT assay; type: functional, cell-based; conditions: ECa-109, light or radiation study
Summary of the method: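 Eca-109 cells (5×10^4/well, attached for 24 h) took up compound (0–16 μM) for 24 h. They were washed with PBS and irradiated with Nd:YAG laser at 16 J/cm²: 635 nm for porphins, 650 nm for chlorins, 730 nm for bacteriochlorins. MTT viability was read 24 h later, and IC50 was derived.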

[5] = Induction of singlet oxygen generation assessed as singlet oxygen quantum yield by measuring DPBF chemical oxidation in DMF solution incubated up to 4 mins at 5 mW/cm2 laser irradiation by UV-Vis spectrophotometry; type: functional
[6] = Induction of singlet oxygen generation assessed as singlet oxygen quantum yield by measuring DPBF chemical oxidation in DMF solution incubated up to 5 mins at 5 mW/cm2 laser irradiation by UV-Vis spectrophotometry; type: functional
[7] = Drug uptake in mitochondria of human ECA109 cells at 10 uM after 4 hrs by Mito Tracker green dye-based confocal fluorescence microscopic method; type: ADME; conditions: eca-109, 4 h
Summary of the method: (§1)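 Eca-109 cells were plated on poly-L-lysine-coated coverslips at 1×10^5 cells/mL. After 24 h, they took up 10 μM compound in the dark for 4 h at 37 °C. They were stained with Mito-tracker Green or Lyso-Blue for 20 min at 37 °C, rinsed, and fixed in 4% paraformaldehyde at 4 °C for 30 min. Confocal imaging used sequential scans, exciting at 490 nm (Mito), 373 nm (Lyso, PS).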

[8] = Drug uptake in lysosomes of human ECA109 cells at 10 uM after 4 hrs by Lyso Blue dye-based confocal fluorescence microscopic method; type: ADME, subcellular, Lysosome; conditions: eca-109, 4 h; summary of the method: as §1
ECa-109 cell line [9] = experiment: Antitumor activity against human ECA109 cells xenografted in BALB/c nude mouse assessed as tumor size at 5 mg/kg, iv treated for 24 hrs before 120 J/cm2 laser light irradiation for 5 mins and measured every other day up to 14 days (reference value: 785 +/- 37 mm3); type: functional
Summary of the method: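 Eca-109 s.c. xenografts (5×10^6 cells, right forelimb) were grown in female BALB/c nude mice to ~100 mm³. Compound 5 mg/kg in 0.2 mL went i.v. into the tail vein. At 24 h, restrained unanaesthetised mice got 730 nm laser at 120 J/cm² to the tumour. Controls received no PS or light; 6 mice/group. Volume LW²/2 was taken every two days for 14 days.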

ECa-109 cell line [10] = experiment: Antitumor activity against human ECA109 cells xenografted in BALB/c nude mouse assessed as tumor size at 5 mg/kg, iv measured every other day up to 14 days; type: functional, organism-based
Summary of the method: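 Four-week-old female BALB/c nude mice were given 5×10^6 Eca-109 cells s.c. in PBS into the right forelimb. At about 100 mm³ (~14 days), the compound was given at 5 mg/kg in 0.2 mL via the lateral tail vein, with no irradiation; 6 mice/group. Orthogonal L and W were measured every two days for 14 days, and V = LW²/2.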

| Compound | viability at 24 h, 20 µM [1] [%] | DPBF oxidation rate constant [2] [×10⁻² k/min] | IC50 at 24 h [3] [µM] | IC50 (ECa-109 cell line [4]) [µM] | Activity [5] [×10⁻² k/min] | Activity [6] [×10⁻² k/min] | Drug uptake [7] | Drug uptake [8] | Activity (ECa-109 cell line [9]) [mm3] | Activity (ECa-109 cell line [10]) |
| --- | --- | --- | --- | --- | --- | --- | --- | --- | --- | --- |
| O=C(O)COc1cccc(-c2c3nc(cc4ccc([nH]4)c(-c4cccc(OCC(=O)O)c4)c4nc(cc5ccc2[nH]5)CC4)CC3)c1 | 80 | 30.9 | 162 | 2.62 |  |  |  |  |  |  |
| COc1ccc(-c2c3nc(cc4ccc([nH]4)c(-c4ccc(OC)c(OCC(=O)O)c4)c4nc(cc5ccc2[nH]5)C=C4)C=C3)cc1OCC(=O)O | 80 | 2.41 | 158 | 12.5 |  |  |  |  |  |  |
| COc1ccc(-c2c3nc(cc4ccc([nH]4)c(-c4ccc(OC)c(OCCCC(=O)O)c4)c4nc(cc5ccc2[nH]5)CC4)CC3)cc1OCCCC(=O)O | 80 |  | > 300 | 2.47 | 48.6 |  |  |  |  |  |
| COc1ccc(-c2c3nc(cc4ccc([nH]4)c(-c4ccc(OC)c(OCC(=O)O)c4)c4nc(cc5ccc2[nH]5)CC4)C=C3)cc1OCC(=O)O | 80 | 14.2 | 111 | 3.14 |  |  |  |  |  |  |
| O=C(O)CCCOc1cccc(-c2c3nc(cc4ccc([nH]4)c(-c4cccc(OCCCC(=O)O)c4)c4nc(cc5ccc2[nH]5)CC4)C=C3)c1 | 80 | 24.9 | > 300 | 2.65 |  |  |  |  |  |  |
| COc1ccc(-c2c3nc(cc4ccc([nH]4)c(-c4ccc(OC)c(OCC(=O)O)c4)c4nc(cc5ccc2[nH]5)CC4)CC3)cc1OCC(=O)O | 80 | 38.7 | 187 | 3.09 |  |  |  |  |  |  |
| O=C(O)COc1cccc(-c2c3nc(cc4ccc([nH]4)c(-c4cccc(OCC(=O)O)c4)c4nc(cc5ccc2[nH]5)CC4)C=C3)c1 | 80 |  | 91.8 | 3.31 |  | 4.06 |  |  |  |  |
| O=C(O)CCCOc1cccc(-c2c3nc(cc4ccc([nH]4)c(-c4cccc(OCCCC(=O)O)c4)c4nc(cc5ccc2[nH]5)C=C4)C=C3)c1 | 80 | 1.93 | 271 | 8.19 |  |  |  |  |  |  |
| O=C(O)CCCOc1cccc(-c2c3nc(cc4ccc([nH]4)c(-c4cccc(OCCCC(=O)O)c4)c4nc(cc5ccc2[nH]5)CC4)CC3)c1 | 80 |  | > 500 | 2.43 |  | 69.1 | Active | Active | 126 | inactive |
| COc1ccc(-c2c3nc(cc4ccc([nH]4)c(-c4ccc(OC)c(OCCCC(=O)O)c4)c4nc(cc5ccc2[nH]5)C=C4)C=C3)cc1OCCCC(=O)O | 80 | 1.68 | 183 | 10.1 |  |  |  |  |  |  |
| COc1ccc(-c2c3nc(cc4ccc([nH]4)c(-c4ccc(OC)c(OCCCC(=O)O)c4)c4nc(cc5ccc2[nH]5)CC4)C=C3)cc1OCCCC(=O)O | 80 | 19.8 | > 300 | 2.83 |  |  |  |  |  |  |
| O=C(O)COc1cccc(-c2c3nc(cc4ccc([nH]4)c(-c4cccc(OCC(=O)O)c4)c4nc(cc5ccc2[nH]5)C=C4)C=C3)c1 | 80 | 0.829 | 74.6 | 9.41 |  |  |  |  |  |  |
